Series [1] can be described thus: Clearance in ICR mouse at 2 mg/kg, iv measured up to 24 hrs by LC-MS/MS analysis. It is filed as ADME, organism-based. The settings on record: in vivo.
The nature of series [2]: Tmax in ICR mouse at 10 mg/kg, po measured up to 24 hrs by LC-MS/MS analysis. It is filed as ADME, organism-based. Conditions: in vivo.
Series [3] deals with NCI-H446. The series can be described thus: Anti-tumor activity against human NCI-H446 cells xenografted in athymic nu/nu nude mouse assessed as reduction in tumor volume at 50 mg/kg, po administered at 5 on-2-off for 3 weeks and further dosed 100 mg/kg, po for 4 th week relative to control. The settings on record: time 4.0 weeks. Type of series: functional, organism-based. The gist of the method: (§1)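 Male athymic nu/nu mice, 6 weeks old, inoculated subcutaneously with 1 × 10⁶ NCI-H446 cells in saline with 50% Matrigel. Dosing IV or oral, vehicle 5% dimethylacetamide/95% PEG400, on a 5-on-2-off schedule for 2–4 weeks once tumors reached ≥200 mm³. Caliper volume = length × width²/2; tumors and body weight measured at least twice weekly. ANOVA with Student–Newman–Keuls, P < 0.05.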
A general note: A xenograft is tissue or cells of one species grown in another, often human tumour cells in immunodeficient mice.

The nature of series [4]: Volume of distribution at steady state in ICR mouse at 2 mg/kg, iv measured up to 24 hrs by LC-MS/MS analysis. It is filed as ADME, organism-based. The settings on record: in vivo, read-out: Vdss.
Series [5] is described as follows: Half life in ICR mouse at 10 mg/kg, po measured up to 24 hrs by LC-MS/MS analysis. It is filed as ADME, organism-based. The settings on record: in vivo.
Series [6] has as its system NCI-H446. The series can be described thus: Effect on cMYC protein expression level in human NCI-H446 cells xenografted in athymic nu/nu nude mouse at 100 mg/kg, po measured upto 24 hrs by western blot analysis relative to control. Conditions: time hrs <=24.
The nature of series [7]: Half life in ICR mouse at 2 mg/kg, iv measured up to 24 hrs by LC-MS/MS analysis. Type of series: ADME, organism-based. Conditions: in vivo.
Series [8] in a line: AUC (0 to inf) in ICR mouse at 2 mg/kg, iv measured up to 24 hrs by LC-MS/MS analysis. It is filed as ADME, organism-based. The settings on record: ICR, in vivo. Details: route intravenous, dose 2 mg/kg, time <=24.
Series [9] is described as follows: Inhibition of Histone H3 phosphorylation in human NCI-H446 cells xenografted in assessed as reduction in phosphorylation at Ser 10 residue at 100 mg/kg, po measured upto 8 hrs by western blot analysis relative to control.
The nature of series [10]: AUC (0 to inf) in ICR mouse at 10 mg/kg, po measured up to 24 hrs by LC-MS/MS analysis. It is filed as ADME, organism-based. Details: route oral, dose 10 mg/kg, time <=24. Conditions: in vivo.
Series [11] is described as follows: Cmax in ICR mouse at 10 mg/kg, po measured up to 24 hrs by LC-MS/MS analysis. Type of series: ADME, organism-based. The settings on record: in vivo. More on the design: route oral, dose 10 mg/kg, time <=24.
Series [12] relates to NCI-H446. Put plainly: Induction of apoptosis in human NCI-H446 cells xenografted in athymic nu/nu nude mouse assessed as increase in cleaved PARP1 protein expression level at 100 mg/kg, po measured up to 24 hrs by Western blot analysis. Conditions: time hrs <=24.
Series [13] concerns NCI-H446. The series can be described thus: Induction of apoptosis in human NCI-H446 cells xenografted in athymic nu/nu nude mouse assessed as increase in cleaved CASP3 protein expression level at 100 mg/kg, po measured up to 24 hrs by IHC analysis. Conditions: time hrs <=24.
A short description of series [14]: Toxicity in athymic nu/nu nude mouse xenografted with NCI-H446 cells assessed as reduction in body weight 50 mg/kg, po administered at 5 on-2-off for 3 weeks and further dosed 100 mg/kg, po for 4 th week relative to control. Type of series: organism-based. The settings on record: in vivo, 672 h, at 50 to 100 mg/kg, dose 50-100 mg/kg, time 4 weeks. Details: scale not given: the % may be the effect or the level left. The gist of the method: as §1

A short description of series [15]: Toxicity in athymic nu/nu nude mouse xenografted with NCI-H446 cells assessed as reduction in body weight at 50 to 100 mg/kg, po administered at 5 on-2-off for 2 to 4 weeks relative to control. Type of series: organism-based. More on the design: scale not given: the % may be the effect or the level left. Conditions: in vivo, dose lower 50 mg/kg, time lower 2 weeks, dose upper 100 mg/kg, time upper 4 weeks. The gist of the method:
as §1

The test system of series [16] is NCI-H446. The series can be described thus: Anti-tumor activity against human NCI-H446 cells xenografted in athymic nu/nu nude mouse assessed as reduction in tumor volume at 50 to 100 mg/kg, po administered at 5 on-2-off for 2 to 4 weeks. Type of series: functional, organism-based. Conditions: dose 50-100 mg/kg, time 2-4 weeks. The gist of the method:
as §1

For series [17], the target named is Aurora kinase B (Homo sapiens) (UniProt Q96GD4). The series can be described thus: Inhibition of Aurora B phosphorylation in human NCI-H82 cells assessed as reduction in phosphorylation at Thr 232 residue at 50 to 1000 nM after 24 hrs by Western blot analysis. It is filed as cell-based. Conditions: dose 50-1000 nM. The procedure, abridged: (§2)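 Cells treated with compound at various concentrations for 24 h, then washed in PBS, lysed in Laemmli buffer and boiled 10 min. Lysates run on SDS-PAGE, transferred to PVDF and probed with antibodies, then AP- or HRP-conjugated secondaries with chemiluminescent detection. Loading control β-actin. NCI-H82 grown in RPMI1640 and SK-N-BE(2) in MEM, each with 10% FBS. Relative levels quantified from triplicate experiments.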
(In general: In western blotting, separated proteins are transferred to a membrane and probed.)

In series [18] the test system is NCI-H82. Put plainly: Inhibition of Histone H3 phosphorylation in human NCI-H82 cells assessed as reduction in phosphorylation at Ser 10 residue at 50 to 1000 nM after 24 hrs by Western blot analysis. Conditions: dose 50-1000 nM. Type of series: cell-based. The procedure, abridged:
as §2

The subject of series [19] is NCI-H82. Put plainly: Induction of cell cycle arrest in human NCI-H82 cells at 1 uM after 24 hrs by Propidium iodide staining based flow cytometric analysis. It is filed as functional. On the technique in general: A flow cytometer gives signals particle by particle.
Series [20] deals with NCI-H209. Put plainly: Growth inhibition of human NCI-H209 cells assessed as reduction in cell viability after 72 hrs by PrestoBlue Cell Viability assay. The settings on record: NCI-H209, 72 h. It is filed as functional, cell-based. The procedure, abridged:
(§3)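 Cells seeded at 5000–10,000 per well; after 24 h, treated with an eight-point titration from 0 to 10 μM in triplicate. After 72 h exposure, viability read by PrestoBlue fluorescence, and IC50 computed from the titration. SCLC lines grown in RPMI1640 and SK-N-BE(2) in MEM, each with 10% FBS.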

The test system of series [21] is NCI-H82. Put plainly: Down regulation of cMYC protein expression level in human NCI-H82 cells at 1 uM incubated for 2 to 4 hrs in presence of MG132 by Western blot analysis. Type of series: functional, cell-based. Conditions: time 2-4 hrs.
For series [22], the system named is SK-N-BE(2). The series can be described thus: Down regulation of Cyclin B1 expression in human SKNBE2 cells at 50 to 1000 nM after 24 hrs by Western blot analysis. Type of series: functional, cell-based. The settings on record: dose 50-1000 nM. The gist of the method: as §2
In series [23] the target is T1, Aurora kinase A (Homo sapiens) (UniProt O14965).
T1 sequence (whole entry): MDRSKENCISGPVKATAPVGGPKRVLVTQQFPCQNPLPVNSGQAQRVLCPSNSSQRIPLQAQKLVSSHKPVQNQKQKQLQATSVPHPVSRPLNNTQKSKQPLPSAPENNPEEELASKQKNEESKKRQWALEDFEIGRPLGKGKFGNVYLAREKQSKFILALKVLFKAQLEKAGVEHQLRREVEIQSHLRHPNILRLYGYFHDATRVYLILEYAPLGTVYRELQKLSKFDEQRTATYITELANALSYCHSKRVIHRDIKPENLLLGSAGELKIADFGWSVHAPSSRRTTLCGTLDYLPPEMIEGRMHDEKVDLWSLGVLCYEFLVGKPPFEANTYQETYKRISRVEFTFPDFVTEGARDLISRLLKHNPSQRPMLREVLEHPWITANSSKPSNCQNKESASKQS
Conditions: SKNBE2, dose 50-1000 nM, time 24.0 hrs.

Series [24] deals with SKNBE2. Put plainly: Inhibition of Histone H3 phosphorylation in human SKNBE2cells assessed as reduction in phosphorylation at Ser 10 residue at 50 to 1000 nM after 24 hrs by Western blot analysis. The settings on record: dose 50-1000 nM. The procedure, abridged: as §2
For series [25], the system named is NCI-H526. Put plainly: Growth inhibition of human NCI-H526 cells assessed as reduction in cell viability after 72 hrs by PrestoBlue Cell Viability assay. It is filed as functional, cell-based. The settings on record: NCI-H526, 72 h. The gist of the method:
as §3

For series [26], the target named is T1, Aurora kinase A (Homo sapiens). The settings on record: NCI-H82, dose 50-1000 nM, time 24.0 hrs.
Series [27] is described as follows: Oral bioavailability in ICR mouse at 10 mg/kg measured up to 24 hrs by LC-MS/MS analysis. Type of series: ADME, organism-based. Conditions: in vivo.
Series [28] is described as follows: Growth inhibition of human NCI-H841 cells assessed as reduction in cell viability after 72 hrs by PrestoBlue Cell Viability assay. It is filed as functional, cell-based. The settings on record: NCI-H841, 72 h. The gist of the method: as §3
The test system of series [29] is SK-N-BE(2). Put plainly: Growth inhibition of human SKNBE2 cells assessed as reduction in cell viability after 24 hrs by PrestoBlue Cell Viability assay. Conditions: SKNBE2, 24 h.
Series [30] addresses Aurora kinase B (Homo sapiens) (UniProt Q96GD4). Put plainly: Inhibition of Aurora B phosphorylation in human SKNBE2 cells assessed as reduction in phosphorylation at Thr 232 residue at 50 to 1000 nM after 24 hrs by Western blot analysis. The settings on record: dose 50-1000 nM. Type of series: cell-based. The procedure, abridged: as §2
Series [31] has as its system NCI-H82. The series can be described thus: Down regulation of Cyclin B1 expression in human NCI-H82 cells at 50 to 1000 nM after 24 hrs by Western blot analysis. It is filed as functional, cell-based. Conditions: dose 50-1000 nM. The procedure, abridged:
as §2

A short description of series [32]: Toxicity in athymic nu/nu nude mouse xenografted with NCI-H446 cells assessed as reduction in body weight at 50 mg/kg, iv administered at 5 on-2-off for 2 to 4 weeks relative to control. More on the design: scale not given: the % may be the effect or the level left. The settings on record: in vivo, time 2-4 weeks. Type of series: organism-based. The procedure, abridged:
as §1

pIC50: −log10 of the molar value. Active and inactive are the calls of the source. The calls are words filed in the database; no cut-off is given here.

Two molecules from ChEMBL document CHEMBL5033992, “Discovery and Synthesis of a Pyrimidine-Based Aurora Kinase Inhibitor to Reduce Levels of MYC Oncoproteins” (J Med Chem, 2021) can be followed below.

Aurora kinase B (Homo sapiens), sequence (Q96GD4 whole entry): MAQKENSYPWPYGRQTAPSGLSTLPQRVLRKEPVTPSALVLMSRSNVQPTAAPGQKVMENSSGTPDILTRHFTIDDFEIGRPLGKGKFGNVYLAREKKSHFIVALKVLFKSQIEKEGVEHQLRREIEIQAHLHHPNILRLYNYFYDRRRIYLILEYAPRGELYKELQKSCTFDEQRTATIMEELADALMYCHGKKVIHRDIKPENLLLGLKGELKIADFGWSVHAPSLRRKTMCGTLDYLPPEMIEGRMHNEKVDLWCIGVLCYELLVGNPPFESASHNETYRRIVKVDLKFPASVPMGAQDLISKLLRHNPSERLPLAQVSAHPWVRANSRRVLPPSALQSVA

Take `CCC(=O)n1nc(C)cc1Nc1cc(N2CCN(CC)CC2)nc(N[C@H]2CCN(C(=O)c3ccc(Cl)cc3F)C2)n1`: the clearance (commonly a measure of how efficiently the substance is removed, as volume per time) in series [1] amounted to 21.3 mL/min/kg. Also, in series [2], the time to peak (Tmax) (usually the time from dosing to the highest level) was 0.3 h. In addition, the outcome in series [3], in series [6], in series [12] and in series [13] was Active. Further, in series [4], the Vd turned out to be 3.4 L/kg. The half-life (as a rule, how long it takes for the measured level to halve) is 2.7 h in [5] and 4.8 h in [7]. The AUC(0-inf) (usually total exposure, with the tail of the curve extrapolated) in [8] was 1410 ng·h/mL; in series [10] it was 4400 ng·h/mL. The inhibition in vivo (commonly the share of the control response that was lost under treatment) at 100 mg/kg in series [9] is above 90%. For the same molecule, the highest concentration (Cmax) (usually the maximum level reached in the sampled fluid or tissue) in series [11] was 2080 ng/mL. Also, the Activity in [14] is below 5%; in series [15], below 5%; in series [16], “Dose-Dependent Effect”.
For the molecule `CCN1CCN(c2cc(Nc3cc(C)[nH]n3)nc(N[C@H]3CCN(C(=O)c4ccc(Cl)cc4F)C3)n2)CC1`, in series [1], the clearance was determined as 53.7 mL/min/kg. The inhibition entry in series [17], in series [23], in [26] and in [30] was “Dose-Dependent Effect” in each case. Further, the inhibition entry in series [18] and in series [24] was “Active” throughout. Further, the result in series [19], in series [22] and in series [31] was Active. Also, the pIC50 (as a rule, −log10 of the IC50, conventionally taken in molar units) in series [20] was 7.68; in series [25] it was above 7.00; in series [28], 5.68; in series [29], 9.00. For the same molecule, in series [21], the result was inactive. For the same molecule, in [2], the Tmax came out at 1 h. In addition, the Vd in [4] is 11.3 L/kg. For the same molecule, the results for the half-life in [5] and in series [7] were 1.6 h and 4 h, respectively. The AUC(0-inf) in series [8] was determined as 703 ng·h/mL; in [10], 533 ng·h/mL. Besides, the bioavailability (commonly the share of a dose that reaches the circulation, judged against a reference dose that is usually intravenous) in [27] is 16.8%. In series [11], this molecule yielded a Cmax of 395 ng/mL. In series [32], the Activity was below 5%.
